pIC50: −log10 of the molar value.
What was measured:
Rattus norvegicus = test: Biodistribution in URB597-pretreated Sprague-Dawley rat brain parenchyma at 0.3 to 0.8 nmol, iv administered 30 mins after […]-treatment measured after 60 mins by gamma counting analysis; format: ADME, organism-based; conditions: in vivo, 1 h
In short: (§1)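 Rats (n = 3–4) were injected iv with [11C]-radiotracer as in the biodistribution procedure. At various times, whole brain was homogenized and exhaustively extracted with aqueous acetonitrile. Extracted (unbound) and tissue-bound radioactivity were counted. Binding rate was fitted to a one-phase exponential association, Y = Ymax(1 − exp(−KX)). Blocking used ip pretreatment with the FAAH inhibitor.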

[1] = Half life in URB597-pretreated Sprague-Dawley rat brain parenchyma at 0.3 to 0.8 nmol, iv administered 30 mins after […]-treatment; format: ADME, organism-based; in short: as §1
Cortex [2] = test: Biodistribution in URB597-pretreated Sprague-Dawley rat brain cortex at 0.3 to 0.8 nmol, iv administered 30 mins after URB597-treatment measured after 40 mins by gamma counting analysis; format: ADME, organism-based; conditions: in vivo
In short: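 Rats received 2 mg/kg ip (2 mL/kg saline with Tween 80) of the FAAH inhibitor, or vehicle alone, 30 min before tracer. Tracer was 30–60 MBq iv by tail vein (0.3–0.8 nmol; buffered saline, 0.5% Tween 80), n = 5. Cortex was excised at 40 min, weighed, gamma counted and decay-corrected. Reported as SUV, mean ± SD. Compared with vehicle by Student's t test.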

Hypothalamus [3] = test: Biodistribution in Sprague-Dawley rat brain hypothalamus at 0.3 to 0.8 nmol, iv after 40 mins by gamma counting analysis; format: ADME, organism-based; conditions: in vivo
In short: (§2)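 Conscious male Sprague–Dawley rats (300–350 g), n = 5 per time point, received 30–60 MBq [11C]-radiotracer (70–170 GBq/μmol; 0.3–0.8 nmol) iv by tail vein in buffered saline with 0.5% Tween 80. Decapitated at 2 or 40 min. Dissected regions were weighed and gamma counted, decay-corrected to injection. Reported as SUV (%ID/g […]), mean ± SD.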

Hypothalamus [4] = test: Biodistribution in Sprague-Dawley rat brain hypothalamus at 0.3 to 0.8 nmol, iv after 2 mins by gamma counting analysis; format: ADME, organism-based; conditions: in vivo; in short: as §2
Cortex [5] = test: Biodistribution in Sprague-Dawley rat brain cortex at 0.3 to 0.8 nmol, iv after 40 mins by gamma counting analysis; format: ADME, organism-based; conditions: in vivo; in short: as §2
Cortex [6] = test: Biodistribution in Sprague-Dawley rat brain cortex at 0.3 to 0.8 nmol, iv after 2 mins by gamma counting analysis; format: ADME, organism-based; conditions: in vivo; in short: as §2
[7] = Half life in phosphate buffer at pH 7.4 by HPLC analysis; format: physicochemical
[8] = 1-octanol-phosphate buffer partition coefficient, log D of the compound at pH 7.4; format: physicochemical; conditions: octanol/water
In short: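 Radiotracer partitioned between 1-octanol and 0.02 M phosphate buffer, pH 7.4. Each determination replicated six times.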

[9] = molecular target: T1, Fatty-acid amide hydrolase 1 (Rattus norvegicus) (UniProt P97612); test: Inhibition of FAAH-mediated [3H]anandamide hydrolysis in rat brain homogenate assessed as [3H]ethanolamine production at 100 nM incubated for 60 mins prior to substrate addition measured after 10 mins by liquid scintillation counting analysis relative to control; format: tissue-based
T1 sequence (whole entry): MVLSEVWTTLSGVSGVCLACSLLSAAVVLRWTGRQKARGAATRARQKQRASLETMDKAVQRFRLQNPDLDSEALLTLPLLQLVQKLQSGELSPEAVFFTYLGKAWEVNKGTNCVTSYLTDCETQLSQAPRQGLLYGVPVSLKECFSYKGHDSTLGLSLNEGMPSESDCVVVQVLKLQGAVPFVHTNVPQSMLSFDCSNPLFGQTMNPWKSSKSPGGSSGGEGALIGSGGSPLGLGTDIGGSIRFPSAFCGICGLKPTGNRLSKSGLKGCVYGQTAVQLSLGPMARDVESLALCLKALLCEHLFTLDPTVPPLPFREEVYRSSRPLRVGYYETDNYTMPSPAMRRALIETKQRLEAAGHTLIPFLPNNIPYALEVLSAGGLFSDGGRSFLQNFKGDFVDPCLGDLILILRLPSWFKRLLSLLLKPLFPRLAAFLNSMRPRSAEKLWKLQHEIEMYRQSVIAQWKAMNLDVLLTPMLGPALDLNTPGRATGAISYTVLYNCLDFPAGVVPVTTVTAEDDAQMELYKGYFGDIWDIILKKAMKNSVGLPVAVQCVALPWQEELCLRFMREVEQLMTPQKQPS
In short: (§3)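 Rat brain homogenate (0.5 μg protein) preincubated with inhibitor 60 min, then 0.5 μM [3H]anandamide (ethanolamine-labelled) added and incubated a further 10 min at 37 °C. Reaction stopped with charcoal in 0.5 M HCl; aqueous [3H]ethanolamine counted by liquid scintillation with quench correction. Values are % inhibition ± SEM, n = 3.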

[10] = molecular target: T1, Fatty-acid amide hydrolase 1 (Rattus norvegicus); test: Inhibition of FAAH-mediated [3H]anandamide hydrolysis in rat brain homogenate assessed as [3H]ethanolamine production at 10 nM incubated for 60 mins prior to substrate addition measured after 10 mins by liquid scintillation counting analysis relative to control; format: tissue-based; in short: as §3
[11] = molecular target: T1, Fatty-acid amide hydrolase 1 (Rattus norvegicus); test: Inhibition of FAAH-mediated [3H]anandamide hydrolysis in rat brain homogenate assessed as [3H]ethanolamine production at 1 nM incubated for 60 mins prior to substrate addition measured after 10 mins by liquid scintillation counting analysis relative to control; format: tissue-based
In short: (§4)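 Rat brain homogenate (0.5 μg protein) preincubated with inhibitor 60 min, then 0.5 μM [3H]anandamide (ethanolamine-labelled) added and incubated a further 10 min at 37 °C. Reaction stopped with charcoal in 0.5 M HCl; aqueous [3H]ethanolamine counted by liquid scintillation with quench correction.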

[12] = molecular target: T1, Fatty-acid amide hydrolase 1 (Rattus norvegicus); test: Inhibition of FAAH-mediated [3H]anandamide hydrolysis in rat brain homogenate assessed as [3H]ethanolamine production at 0.1 nM incubated for 60 mins prior to substrate addition measured after 10 mins by liquid scintillation counting analysis relative to control; format: tissue-based; in short: as §4
Brain [13] = test: Drug uptake in URB597-pretreated Sprague-Dawley rat brain parenchyma at 0.3 to 0.8 nmol, iv administered 30 mins after […]-treatment measured after 40 mins by gamma counting analysis; format: ADME, organism-based; conditions: in vivo; in short: as §1
Brain [14] = test: Drug uptake in URB597-pretreated Sprague-Dawley rat brain parenchyma at 0.3 to 0.8 nmol, iv administered 30 mins after […]-treatment measured after 5 mins by gamma counting analysis; format: ADME, organism-based; conditions: in vivo; in short: as §1
[15] = molecular target: T1, Fatty-acid amide hydrolase 1 (Rattus norvegicus); test: Ratio of IC50 for FAAH in rat brain homogenate in the absence of preincubation phase to IC50 for FAAH in rat brain homogenate after 45 mins preincubation phase; format: tissue-based
[16] = molecular target: T2, Fatty-acid amide hydrolase 1 (Rattus norvegicus, UniProt P97612); test: Inhibition of FAAH-mediated [3H]anandamide hydrolysis in rat brain homogenate assessed as [3H]ethanolamine production incubated for 45 mins prior to substrate addition measured after 10 mins by liquid scintillation counting analysis; format: tissue-based
T2 sequence (P97612 whole entry): T1 sequence (whole entry)
In short: (§5)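 Rat brain homogenate (0.5 μg protein) preincubated with inhibitor at 37 °C for 45 or 90 min, eight concentrations over 0.1–30 nM or six over 1–50 nM. Then 0.5 μM [3H]anandamide added for a further 10 min at 37 °C. Charcoal/HCl stop; [3H]ethanolamine in aqueous phase counted by scintillation. pI50 ± value reported, converted to IC50.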

[17] = molecular target: T2, Fatty-acid amide hydrolase 1; test: Inhibition of FAAH-mediated [3H]anandamide hydrolysis in rat brain homogenate assessed as [3H]ethanolamine production incubated for 90 mins prior to substrate addition measured after 10 mins by liquid scintillation counting analysis; format: tissue-based; in short: as §5
Plasma = test: Percentage unbound in human plasma after 10 mins by ultrafiltration method; format: ADME, cell-free
In short: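 Human plasma from 6 blood samples was spiked with [11C]-radiotracer, held 10 min at ambient temperature, then ultrafiltered by centrifugation. Ultrafiltrate and plasma were counted and weighed. Binding to the device was corrected using pH 7.4 phosphate buffer in place of plasma.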

| Structure (SMILES) | SUV (Cortex [2]) | SUV (Hypothalamus [3]) | SUV (Hypothalamus [4]) | Drug uptake (Cortex [5]) | SUV (Cortex [5]) | SUV (Cortex [6]) | t1/2 [7] | logD [8] | inhibition [9] | inhibition [10] | inhibition [11] | inhibition [12] | also measured |
| --- | --- | --- | --- | --- | --- | --- | --- | --- | --- | --- | --- | --- | --- |
| O=[11C](NC1CCCCC1)Oc1ccc(O)c(-c2ccccc2)c1 | 0.36 | 1.14 | 1.61 | 80% | 2.49 | 2.4 | – | – | – | – | – | – | Drug uptake (Rattus norvegicus): 90%; half-life [1]: 6.6 min |
| O=C(NC1CCC1)Oc1ccc(O)c(-c2ccccc2)c1 | – | – | – | – | – | – | 89 h | 3.42 | 101% | 70% | 8% | -0.1% | – |
| CN1CCC(NC(=O)Oc2cccc(-c3ccccc3)c2)CC1 | – | – | – | – | – | – | – | – | 13% | 6% | 9% | 6% | – |
| O=[11C](NC1CCCC1)Oc1ccc(O)c(-c2ccccc2)c1 | 0.33 | 1.22 | 1.87 | 80% | 3.09 | 2.36 | – | – | – | – | – | – | Drug uptake (Rattus norvegicus): 90%; half-life [1]: 5.5 min; Drug uptake (Brain [13]): Not Active; Drug uptake (Brain [14]): Not Active |
| O=C(NC1CCCCC1)Oc1ccc(O)c(-c2ccccc2)c1 | – | – | – | – | – | – | 121 h | 2.85 | 101% | 69% | 4% | -2% | Ratio IC50 [15]: 4; pIC50 [16]: 8.03; pIC50 [17]: 8.31; Fu (Plasma): 0.75% |
| NC(=O)c1cccc(-c2cccc(O[11C](=O)NC3CCCCC3)c2)c1 | 0.17 | 0.51 | 0.47 | 80% | 0.94 | 0.79 | – | – | – | – | – | – | – |
| O=C(NC1CCCCC1)Oc1cccc(C2=NCCO2)c1 | – | – | – | – | – | – | 5.1 h | 3.01 | 99% | 97% | 31% | 0.2% | – |
| CCCCCCN[11C](=O)Oc1ccc(O)c(-c2ccccc2)c1 | 0.27 | 1.25 | 1.21 | 80% | 2.49 | 1.63 | – | – | – | – | – | – | – |
| CN1CCC(NC(=O)Oc2cccc(C3=NCCO3)c2)CC1 | – | – | – | – | – | – | 0.8 h | – | 8% | 3% | 12% | 6% | – |
| O=C(NC1CCCC1)Oc1cccc(C2=NCCO2)c1 | – | – | – | – | – | – | 4.6 h | 2.35 | 99% | 40% | 4% | -2% | – |
| CCCCCCNC(=O)Oc1cccc(C2=NCCO2)c1 | – | – | – | – | – | – | 8.7 h | 3.33 | 100% | 100% | 74% | 9% | Ratio IC50 [15]: 4; pIC50 [16]: 8.92; pIC50 [17]: 9.26 |
| CN1CCC(NC(=O)Oc2ccc(O)c(-c3ccccc3)c2)CC1 | – | – | – | – | – | – | 25 h | – | 12% | 1% | -0.5% | 2% | – |
| O=C(NC1CCCC1)Oc1ccc(O)c(-c2ccccc2)c1 | – | – | – | – | – | – | 138 h | 2.8 | 99% | 80% | 15% | -8% | – |
| CCCCCCNC(=O)Oc1ccc(O)c(-c2ccccc2)c1 | – | – | – | – | – | – | 77 h | 3.67 | 100% | 97% | 44% | 9% | Fu (Plasma): 0.35% |
| NC(=O)c1cccc(-c2cccc(OC(=O)NC3CCCCC3)c2)c1 [URB-597] | – | – | – | – | – | – | 19 h | 3.61 | – | – | – | – | Fu (Plasma): 0.48% |
| O=[11C](NC1CCC1)Oc1ccc(O)c(-c2ccccc2)c1 | 0.23 | 1.48 | 1.81 | 80% | 3.37 | 2.68 | – | – | – | – | – | – | – |

— ChEMBL document CHEMBL2311315, “Radiosynthesis and evaluation of [¹¹C-carbonyl]-labeled carbamates as fatty acid amide hydrolase radiotracers for positron emission tomography” (J Med Chem, 2013)
